According to ChEMBL document CHEMBL5126593, “Design, Synthesis, and Biological Evaluation of a Novel Series of 4-Guanidinobenzoate Derivatives as Enteropeptidase Inhibitors with Low Systemic Exposure for the Treatment of Obesity” (J Med Chem, 2022):
The source made the active and inactive calls. No cut-off for these calls is given here.

What was measured:
[1] = Aqueous stability of the compound at pH 1.2 assessed as compound decomposition measured after 24 hrs by HPLC analysis; assay type: physicochemical; conditions: aqueous solution, read-out: Drug degradation
Outline: (§1)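 Compounds at 10 μg/mL in Japanese Pharmacopoeia 17th ed. disintegration-test fluids (first fluid pH 1.2, second fluid pH 6.8), with 10% DMSO if needed, held at 37 °C. HPLC run at start and at 24 h. Decomposition derived from peak areas as residual content.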

[2] = Aqueous stability of the compound at pH 6.8 assessed as compound decomposition measured after 24 hrs by HPLC analysis; assay type: physicochemical; conditions: aqueous solution, read-out: Drug degradation; outline: as §1
[3] = Permeability of the compound at pH 7.4 by PAMPA; assay type: ADME; conditions: read-out: permeability
[4] = Permeability of the compound at pH 5.0 by PAMPA; assay type: ADME; conditions: read-out: permeability
[5] = biological target: Enteropeptidase (Homo sapiens) (UniProt P98073); assay: Inhibition of human recombinant Enteropeptidase assessed as inhibition based on initial velocity using 5FAM-Abu-Gly-Asp -Asp-Asp -Lys-Ile-Val-Gly-Gly-Lys-(CPQ2)-Lys-Lys-NH2 as substrate by fluorescence based plate reader method; conditions: TDE = time-dependent effect
Chain of Enteropeptidase (Homo sapiens) (P98073 2-784 limits assumed): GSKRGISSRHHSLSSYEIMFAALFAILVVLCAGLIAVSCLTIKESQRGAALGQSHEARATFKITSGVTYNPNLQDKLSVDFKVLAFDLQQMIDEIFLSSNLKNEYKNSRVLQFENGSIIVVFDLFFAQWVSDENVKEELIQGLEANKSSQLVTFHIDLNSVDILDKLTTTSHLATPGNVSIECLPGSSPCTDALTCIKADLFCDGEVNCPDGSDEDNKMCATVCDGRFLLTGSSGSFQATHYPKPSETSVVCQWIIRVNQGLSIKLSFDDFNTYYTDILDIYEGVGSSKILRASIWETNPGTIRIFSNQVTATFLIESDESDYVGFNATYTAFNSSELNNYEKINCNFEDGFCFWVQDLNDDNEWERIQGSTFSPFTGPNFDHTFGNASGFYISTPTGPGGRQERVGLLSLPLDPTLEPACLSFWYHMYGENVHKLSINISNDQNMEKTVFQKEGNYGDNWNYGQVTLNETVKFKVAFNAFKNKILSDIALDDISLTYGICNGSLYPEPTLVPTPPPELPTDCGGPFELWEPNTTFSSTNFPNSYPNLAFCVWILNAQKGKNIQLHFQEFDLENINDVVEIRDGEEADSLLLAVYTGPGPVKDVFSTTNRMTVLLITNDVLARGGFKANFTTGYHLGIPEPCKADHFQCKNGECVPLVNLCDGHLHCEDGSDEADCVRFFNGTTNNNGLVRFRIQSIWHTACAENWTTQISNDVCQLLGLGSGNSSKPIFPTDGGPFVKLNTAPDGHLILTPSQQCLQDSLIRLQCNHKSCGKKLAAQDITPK
Chain of Enteropeptidase (Homo sapiens) (P98073 785-1019 limits assumed): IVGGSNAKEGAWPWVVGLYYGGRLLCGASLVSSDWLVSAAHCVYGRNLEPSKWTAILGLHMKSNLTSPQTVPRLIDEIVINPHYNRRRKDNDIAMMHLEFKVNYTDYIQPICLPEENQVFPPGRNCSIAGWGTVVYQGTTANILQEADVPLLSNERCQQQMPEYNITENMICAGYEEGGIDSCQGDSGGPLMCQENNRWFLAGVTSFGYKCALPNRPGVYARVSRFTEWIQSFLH
Outline: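 Human recombinant enzyme prepared as a 24 mU/mL solution in 50 mM tricine pH 8.0, 0.01% Tween 20, 10 mM CaCl2. Compound in DMSO/buffer mixed with 2.1 μM substrate solution; enzyme added to start the reaction at room temperature. Fluorescence (ex 485/em 535 nm) read at 6 min. Inhibition taken relative to no-compound and no-enzyme controls. IC50 with 95% CI.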

[6] = Cmax in mouse plasma at 60 mg/kg, po; assay type: ADME, organism-based; design: dose 60 mg/kg, route po
[7] = Tmax in mouse plasma at 10 mg/kg, sc; assay type: ADME, organism-based
[8] = Cmax in mouse plasma at 10 mg/kg, sc; assay type: ADME, organism-based; design: dose 10 mg/kg, route sc
[9] = Tmax in mouse plasma at 60 mg/kg, po; assay type: ADME, organism-based
[10] = MRT in mouse plasma at 60 mg/kg, po; assay type: ADME, organism-based
[11] = MRT in mouse plasma at 10 mg/kg, sc; assay type: ADME, organism-based
Mus musculus = assay: In vivo inhibition of entero-peptidase in mouse assessed as increase in fecal protein content at 60 mg/kg, po; assay type: functional, organism-based
Outline: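 HFD-fed male mice (D12079B diet, 14–21 weeks old) dosed orally at 60 mg/kg, with 0.5% methylcellulose as vehicle. Whole feces collected overnight and fecal protein output determined.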

[12] = Oral bioavailability in non-fasted Sprague-Dawley rat plasma at 1 mg/kg administered as cassette dose by LC/MS/MS analysis; assay type: ADME, organism-based; conditions: in vivo, BLD = below limit of detection
Outline: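 Non-fasted SD rats given cassette oral dose of 1 mg/kg, suspended in 0.5% methylcellulose. Plasma obtained from collected blood; compound measured by LC–MS/MS.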

Rattus norvegicus [13] = assay: Anti-obesity activity in diet-induced obese F344/Jcl rat model assessed as increase in fecal protein output at 1 to 10 mg/kg, po measured on day 28; assay type: functional, organism-based; conditions: dose 1-10 mg/kg, time 28.0 day
Outline: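 Male DIO F344/Jcl rats on HFD D12451 (45 kcal % fat), n = 6 per group. Oral dosing at 1, 3 or 10 mg/kg in 0.5% methylcellulose vehicle for 4 weeks from 36 weeks of age. Fecal protein output measured; mean ± SD; statistics vs vehicle.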

Rattus norvegicus [14] = assay: Anti-obesity activity in diet-induced obese F344/Jcl rat model assessed as reduction in food intake at 1 to 10 mg/kg, po administered for 28 days; assay type: functional, organism-based; conditions: dose 1-10 mg/kg, time 28.0 day
Outline: (§2)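 Male DIO F344/Jcl rats fed HFD D12451 (45 kcal % fat, 20 kcal % protein, 35 kcal % carbohydrate) from six weeks of age. Oral dosing in 0.5% methylcellulose vehicle starts at 36 weeks of age and continues 4 weeks. Body weight recorded every 1–4 days. n = 6 per group; mean ± SD; Dunnett's t-test or one-tailed Williams' test vs vehicle.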

Rattus norvegicus [15] = assay: Anti-obesity activity in diet-induced obese F344/Jcl rat model assessed as body weight loss administered orally for 28 days measured every 4 days; assay type: functional, organism-based; conditions: route po, time 4.0 weeks, DDE = dose-dependent effect; outline: as §2

Structure (SMILES) | degraded at 24 h [1] | degraded at 24 h [2] | Papp [3] | Papp [4] | inhibition [5] | also measured
N=C(N)Nc1ccc(C(=O)Oc2ccc(CC(=O)NCC(=O)O)cc2)cc1.O=C(O)C(F)(F)F |  |  | 0.2 ×10⁻⁶ cm/s | 0.2 ×10⁻⁶ cm/s | Tde | 
CS(=O)(=O)O.N=C(N)Nc1ccc(C(=O)Oc2ccccc2)cc1 |  |  | < 0.2 ×10⁻⁶ cm/s | < 0.2 ×10⁻⁶ cm/s | Tde | 
N=C(N)Nc1ccc(C(=O)Oc2cccc(C3=NO[C@](CC(=O)O)(C(=O)O)C3)c2)cc1 |  |  |  |  |  | F [12]: Bld; Activity (Rattus norvegicus [13]): Active; Activity (Rattus norvegicus [14]): Active; Activity (Rattus norvegicus [15]): Dde

Further lines, with some results ahead:

degraded at 24 h [1] | degraded at 24 h [2] | Papp [3] | Papp [4] | inhibition [5] | Structure (SMILES) | also measured
2.8% | 5.8% |  |  |  | N=C(N)Nc1ccc(C(=O)Oc2cccc(CC(=O)N[C@@H](CC(=O)O)C(=O)O)c2)cc1 | 
3.9% | 8.6% |  |  |  | N=C(N)Nc1ccc(C(=O)Oc2cccc(C(=O)N[C@@H](CC(=O)O)C(=O)O)c2)cc1 | 
2.5% | 5% |  |  |  | Cl.N=C(N)Nc1ccc(C(=O)Oc2ccc(CC(=O)N[C@@H](CC(=O)O)C(=O)O)cc2)cc1 | Cmax [6]: 1360 ng/mL; Tmax [7]: 0.5 h; Cmax [8]: 13400 ng/mL; Tmax [9]: 1.67 h; MRT [10]: 5.07 h; MRT [11]: 0.98 h; inhibition (Mus musculus): Active
